Laboratory results: ChEMBL document CHEMBL5038608, “Design, synthesis, and biological evaluation of novel pyrrolidinone small-molecule Formyl peptide receptor 2 agonists” (Eur J Med Chem, 2021)
Converted amounts (≈) assume the structure as drawn. The source made the active and inactive calls. No cut-off for these calls is given here.

What was measured:
Neutrophil = assay: Inhibition of cell adhesion in human Neutrophils assessed as reduction on neutrophil at 1 to 100 uM incubated for 30 mins by DAPI staining based immunofluorescence assay; format: functional; conditions: dose 1-100 µM
Method in brief: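 Neutrophils isolated from healthy donor blood (Polymorphprep) and suspended in HBSS/20 mM HEPES/0.25% BSA/Ca2+, pH 7.4, at 0.5 × 10⁶/mL. Pre-incubated with agonists (final 1:5 dilution) 30 min at 37 °C. Then adhered 20 min at 37 °C on plates coated with P-selectin and ICAM-1 (1 µg/mL each), BSA-blocked. PFA-fixed and DAPI-stained; four images per well counted. 3 independent experiments × 3 technical replicates.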

[1] = Kinetic solubility of compound in PBS at pH 7.4 by UV-VIS absorption spectrophotometry analysis; format: physicochemical; conditions: PBS, read-out: Kinetic_solubility
Method in brief: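 A 10 mM DMSO stock was diluted into PBS pH 7.4 at a target of 200 µM (final PBS:DMSO 98:2), in triplicate. Agitated 500 rpm for 90 min, then filtered. Filtrate diluted to PBS:DMSO 80:20 and its UV absorbance compared against a 200–6.75 µM standard series to give the concentration remaining in solution.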

[2] = Distribution coefficient, logD of compound at pH 7.4 by shake flask method based LC-MS/MS analysis; format: physicochemical; conditions: octanol/water, read-out: logD
Method in brief: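 Shake-flask method: compound diluted from 10 mM DMSO stock into equal volumes of octanol and PBS, final concentration 100 µM. Shaken 12 h, then centrifuged. Both layers analysed in triplicate by LC-MS/MS (MRM, C8 UPLC). LogD = log10 of the octanol/buffer peak-area ratio.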

[3] = Microsomal stability in human liver microsomes assessed as half life at 1 uM preincubated for 5 mins followed by NADPH regenerating system addition measured after 30 mins by LC-MS/MS analysis; format: ADME, Microsome; conditions: t1/2, time 35 min
Method in brief: (§1)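 Human or mouse liver microsomes (0.2 mg/mL protein) with compound at 1 µM final, pre-incubated 5 min at 37 °C. Reaction started with NADPH generating solution and agitated at 37 °C, with samples quenched up to 30 min. Centrifuged; supernatant analysed in triplicate by LC-MS.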

[4] = Microsomal stability in mouse liver microsomes assessed as half life at 1 uM preincubated for 5 mins followed by NADPH regenerating system addition measured after 30 mins by LC-MS/MS analysis; format: ADME, Microsome; conditions: t1/2, time 35 min; method in brief: as §1
[5] = molecular target: T1, N-formyl peptide receptor 2 (Homo sapiens, UniProt P25090); assay: Agonist activity at FPRL1 (unknown origin) expressed in CHO-K1 cells assessed as increase in calcium mobilization incubated for 2.5 hrs by cellular based FLIPR assay; format: functional, cell-based; conditions: read-out: EC50
T1 sequence (P25090 whole entry): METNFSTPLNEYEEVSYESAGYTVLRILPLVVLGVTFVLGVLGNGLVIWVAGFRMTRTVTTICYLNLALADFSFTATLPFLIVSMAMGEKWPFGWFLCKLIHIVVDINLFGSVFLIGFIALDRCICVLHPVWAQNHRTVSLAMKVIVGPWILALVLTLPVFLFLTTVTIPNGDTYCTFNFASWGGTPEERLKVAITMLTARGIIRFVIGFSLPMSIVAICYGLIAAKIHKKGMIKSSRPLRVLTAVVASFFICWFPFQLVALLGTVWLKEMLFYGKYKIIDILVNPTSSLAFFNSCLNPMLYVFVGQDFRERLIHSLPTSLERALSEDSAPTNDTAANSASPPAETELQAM
Method in brief: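 CHO-K1 cells overexpressing hFPR2, plated at 20,000 cells/well in F-12 with 10% FBS and held overnight at 37 °C. Loaded with FLIPR Calcium 6 dye for 2 h at 37 °C, then 30 min at RT in the dark. Compounds were half-log serially diluted from 10 mM stocks in HBSS/20 mM HEPES. Cytosolic Ca2+ rise read on FLIPR Tetra. WKYMVm served as control.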

[6] = molecular target: T1, N-formyl peptide receptor 2; assay: (§2) Agonist activity at FPRL1 (unknown origin) expressed in CHO-K1 cells assessed as stimulation of beta-arrestin recruitment incubated for 150 mins by beta-galactosidase based PathHunter assay; format: functional, cell-based; conditions: read-out: EC50
Method in brief: (§3)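 PathHunter CHO-K1 FPRL1 cells expressing β-gal enzyme-fragment complementation, 5000 cells/well, held overnight at 37 °C. Stimulated with half-log serial dilutions of compounds (10 mM stocks in PBS) for 150 min at 37 °C. High control was WKYMVm at 100 nM. Detection reagent added for 60 min at RT in the dark, then chemiluminescence read.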

fMet-Leu-Phe receptor = molecular target: T2, fMet-Leu-Phe receptor (Homo sapiens, UniProt P21462); assay: Agonist activity at human FPR1 expressed in HEK293-A cells assessed as ERK phosphorylation level incubated for 5 mins by ELISA assay; format: functional, cell-based
T2 sequence (P21462 whole entry): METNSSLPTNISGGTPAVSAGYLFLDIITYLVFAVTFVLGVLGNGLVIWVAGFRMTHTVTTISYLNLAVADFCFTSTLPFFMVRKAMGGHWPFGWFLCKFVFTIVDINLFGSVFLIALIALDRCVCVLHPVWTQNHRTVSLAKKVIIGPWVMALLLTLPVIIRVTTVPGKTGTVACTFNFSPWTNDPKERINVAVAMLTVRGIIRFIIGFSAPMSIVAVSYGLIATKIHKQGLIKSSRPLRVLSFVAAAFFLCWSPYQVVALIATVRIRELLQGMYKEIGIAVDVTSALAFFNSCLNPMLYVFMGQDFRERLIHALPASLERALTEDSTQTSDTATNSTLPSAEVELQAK
Method in brief: (§4)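 HEK293A cells stably transfected with human FPR1 or FPR2, seeded at 2 × 10⁴/well and grown 48 h. Serum-starved 3 h, then stimulated 5 min with compounds in serum-free DMEM, top concentration 30 µM, 1/3 serial dilutions. Lysed in ice-cold buffer; p-ERK1/2 (pT202/Y204) measured by SimpleStep ELISA (OD). Expressed as increment over basal.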

[7] = molecular target: T1, N-formyl peptide receptor 2; assay: Agonist activity at human FPR2 expressed in HEK293-A cells assessed as ERK phosphorylation level incubated for 5 mins by ELISA assay; format: functional, cell-based; method in brief: as §4
[8] = Cmax in C57BL6 mouse at 10 mg/kg, ip measured upto 24 hrs; format: ADME, organism-based; set-up: route intraperitoneal, dose 10 mg/kg, time <=24; conditions: in vivo
Method in brief: (§5)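 Male C57BL6 mice, single intraperitoneal dose of 10 mg/kg as a clear solution in DMSO 10%/PEG400 35%/PG 25%/water 30%. 12 mice used: 9 dosed, 3 for blank plasma. Each mouse bled three times. Plasma concentration measured at eight time points over 24 h.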

[9] = Tmax in C57BL6 mouse at 10 mg/kg, ip; format: ADME, organism-based; conditions: in vivo; method in brief: as §5
[10] = Half life in C57BL6 mouse at 10 mg/kg, ip; format: ADME, organism-based; conditions: in vivo; method in brief: as §5
[11] = AUC (0 to t) in C57BL6 mouse at 10 mg/kg, ip; format: ADME, organism-based; set-up: dose 10 mg/kg; conditions: in vivo
[12] = AUC (0 to infinity) in C57BL6 mouse at 10 mg/kg, ip; format: ADME, organism-based; set-up: time infinity, route intraperitoneal, dose 10 mg/kg; conditions: in vivo
[13] = AUC extrapolated in C57BL6 mouse at 10 mg/kg, ip; format: ADME, organism-based; conditions: in vivo; method in brief: as §5
[14] = MRT(0 to t) in C57BL6 mouse at 10 mg/kg, ip; format: ADME, organism-based; conditions: in vivo; method in brief: as §5
[15] = molecular target: T3, fMet-Leu-Phe receptor (Homo sapiens) (UniProt P21462); assay: Agonist activity at human FPR1 expressed in HEK293-A cells assessed as maximal ERK phosphorylation level at 30 uM incubated for 5 mins by ELISA assay; format: functional, cell-based
T3 sequence (whole entry): T2 sequence (P21462 whole entry)
Method in brief: (§6)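 HEK293A cells stably transfected with human FPR1 or FPR2, in DMEM with 10% FCS, seeded 2×10⁴/well and grown 48 h. Serum-starved 3 h, then stimulated 5 min with compounds in serum-free DMEM (1/3 serial dilutions from top concentration). W peptide was the positive control. Lysed in ice-cold buffer. p-ERK1/2 (pT202/Y204) measured by ELISA OD and expressed as increment over basal per receptor.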

[16] = molecular target: T4, N-formyl peptide receptor 2 (Homo sapiens) (UniProt P25090); assay: Agonist activity at human FPR2 expressed in HEK293-A cells assessed as maximal ERK phosphorylation level at 30 uM incubated for 5 mins by ELISA assay; format: functional, cell-based; conditions: filed as agonist; method in brief: as §6
T4 sequence (whole entry): T1 sequence (P25090 whole entry)

[17] = molecular target: T4, N-formyl peptide receptor 2 (Homo sapiens); assay: Agonist activity at FPRL1 (unknown origin) expressed in CHO-K1 cells assessed as increase in calcium mobilization […] incubated for 2.5 hrs by cellular based FLIPR assay; format: functional, cell-based; conditions: filed as agonist, time 0.067 hrs, in the assay text read “measured for 240 s” for “incubated for 2.5 hrs”
Method in brief: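 CHO-K1 cells overexpressing human FPR2 (PathHunter FPRL1 line), plated at 20,000/well in F-12 with 10% FBS and held 1 h RT, then overnight at 37 °C. Calcium 6 dye loaded 2 h at 37 °C, then 30 min RT in the dark. Compounds were half-log serially diluted from 10 mM stocks in HBSS with 20 mM HEPES. Cytosolic Ca2+ rise read on FLIPR Tetra.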

[18] = molecular target: T4, N-formyl peptide receptor 2 (Homo sapiens); assay: as §2; format: functional, cell-based; method in brief: as §3
[19] = molecular target: T4, N-formyl peptide receptor 2 (Homo sapiens); assay: Agonist activity at FPRL1 (unknown origin) expressed in CHO-K1 cells assessed as stimulation of beta-arrestin recruitment […] incubated for 150 mins by beta-galactosidase based PathHunter assay; format: functional, cell-based
Method in brief: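 PathHunter CHO-K1 FPRL1 cells carry complementing β-galactosidase fragments. Plated at 5000/well, held 1 h RT, then overnight at 37 °C. Compounds were half-log serially diluted from 10 mM stocks in PBS. Stimulation 150 min at 37 °C; W-peptide (WKYMVm, 100 nM) was the high control. Detection reagent added for 60 min RT in the dark, with chemiluminescence read-out.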

solubility kinetic [1]	logD [2]	half-life at 1 µM [3]	half-life at 1 µM [4]	EC50 [5]	EC50 [6]	EC50 [7]	Emax [15]	Emax [16]	SMILES	also measured
15 µM (≈ 5.61 µg/mL)	> 4	> 6.67 h	> 6.67 h	430 nM	300 nM	7360 nM	15%	69%	O=C(Nc1ccc(Br)cc1)NC1CCN(c2ccccc2)C1=O (configuration not stated)	Activity (Neutrophil): Dose-Dependent Effect; EC50 (fMet-Leu-Phe receptor; read-out: EC50): 1740 nM; Cmax [8]: 3610 ng/mL; Tmax [9]: 0.25 h; half-life [10]: 9.42 h; AUC(0-t) [11]: 28600 ng·h/mL; AUC(0-inf) [12]: 35000 ng·h/mL; %AUCextra [13]: 18.17%; MRT last [14]: 9.2 h; Emax [17]: 73%
1 µM (≈ 0.406 µg/mL)	3.7	5.37 h	2.66 h	884 nM					CC(C)n1cc(N2CCC(NC(=O)Nc3ccc(Br)cc3)C2=O)cn1 (configuration not stated)	Emax [18]: inactive; Emax [19]: inactive
9 µM (≈ 3.53 µg/mL)	2.6	3.05 h	2.87 h	142 nM	740 nM	4880 nM	inactive	90%	Cc1nn(C)cc1N1CCC(NC(=O)Nc2ccc(Br)cc2)C1=O (configuration not stated)	EC50 (fMet-Leu-Phe receptor; hek293-a): Not Active; Emax ([19]; filed as agonist): 98%
